Active and inactive are the calls of the source. The rule behind the calls is not given here.

We go through twelve molecules from ChEMBL document CHEMBL4382221, “First-in-class DAPK1/CSF1R dual inhibitors: Discovery of 3,5-dimethoxy-N-(4-(4-methoxyphenoxy)-2-((6-morpholinopyridin-3-yl)amino)pyrimidin-5-yl)benzamide as a potential anti-tauopathies agent” (Eur J Med Chem, 2019).

The test system of the first data set is BV-2. The data set is described as follows: Anti-neuroinflammatory activity in mouse BV2 cells assessed as inhibition of LPS-stimulated NO production at 10 uM preincubated for 1 hr followed by LPS stimulation for 23 hrs by Griess reagent based assay relative to control. The format is functional.
Details: not given
The method, boiled down: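 Mouse BV-2 microglia were stimulated with LPS, with or without compound at 10 μM, and NO production was measured. Values are means ± SD of five independent experiments.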
In general terms: Nitrite, measured by Griess reagent, commonly stands in for NO production.
For orientation: inhibition means the share of the control response that was lost under treatment. As for `COc1ccc(Oc2nc(Nc3ccc(N4CCOCC4)cc3)ncc2NC(=O)c2cc(OC)cc(OC)c2)cc1`, the inhibition result was “inactive”.

The target in the next data set is T1, Death-associated protein kinase 1 (Homo sapiens, UniProt P53355). The data set is described as follows: Inhibition of human DAPK1 (1 to 363 residues) at 20 uM using KKLNRTLSFAEPG as substrate after 120 mins in presence of 10 uM [gamma-33P]-ATP by filtration method relative to control.
Details: not given
Summed up: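 Radiometric HotSpot kinase assay with 10 μM ATP. Compound tested at a single 20 μM concentration, reported as mean % inhibition from two independent experiments.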
Target sequence in this assay (P53355 whole entry, looked up, the tested form may be a part): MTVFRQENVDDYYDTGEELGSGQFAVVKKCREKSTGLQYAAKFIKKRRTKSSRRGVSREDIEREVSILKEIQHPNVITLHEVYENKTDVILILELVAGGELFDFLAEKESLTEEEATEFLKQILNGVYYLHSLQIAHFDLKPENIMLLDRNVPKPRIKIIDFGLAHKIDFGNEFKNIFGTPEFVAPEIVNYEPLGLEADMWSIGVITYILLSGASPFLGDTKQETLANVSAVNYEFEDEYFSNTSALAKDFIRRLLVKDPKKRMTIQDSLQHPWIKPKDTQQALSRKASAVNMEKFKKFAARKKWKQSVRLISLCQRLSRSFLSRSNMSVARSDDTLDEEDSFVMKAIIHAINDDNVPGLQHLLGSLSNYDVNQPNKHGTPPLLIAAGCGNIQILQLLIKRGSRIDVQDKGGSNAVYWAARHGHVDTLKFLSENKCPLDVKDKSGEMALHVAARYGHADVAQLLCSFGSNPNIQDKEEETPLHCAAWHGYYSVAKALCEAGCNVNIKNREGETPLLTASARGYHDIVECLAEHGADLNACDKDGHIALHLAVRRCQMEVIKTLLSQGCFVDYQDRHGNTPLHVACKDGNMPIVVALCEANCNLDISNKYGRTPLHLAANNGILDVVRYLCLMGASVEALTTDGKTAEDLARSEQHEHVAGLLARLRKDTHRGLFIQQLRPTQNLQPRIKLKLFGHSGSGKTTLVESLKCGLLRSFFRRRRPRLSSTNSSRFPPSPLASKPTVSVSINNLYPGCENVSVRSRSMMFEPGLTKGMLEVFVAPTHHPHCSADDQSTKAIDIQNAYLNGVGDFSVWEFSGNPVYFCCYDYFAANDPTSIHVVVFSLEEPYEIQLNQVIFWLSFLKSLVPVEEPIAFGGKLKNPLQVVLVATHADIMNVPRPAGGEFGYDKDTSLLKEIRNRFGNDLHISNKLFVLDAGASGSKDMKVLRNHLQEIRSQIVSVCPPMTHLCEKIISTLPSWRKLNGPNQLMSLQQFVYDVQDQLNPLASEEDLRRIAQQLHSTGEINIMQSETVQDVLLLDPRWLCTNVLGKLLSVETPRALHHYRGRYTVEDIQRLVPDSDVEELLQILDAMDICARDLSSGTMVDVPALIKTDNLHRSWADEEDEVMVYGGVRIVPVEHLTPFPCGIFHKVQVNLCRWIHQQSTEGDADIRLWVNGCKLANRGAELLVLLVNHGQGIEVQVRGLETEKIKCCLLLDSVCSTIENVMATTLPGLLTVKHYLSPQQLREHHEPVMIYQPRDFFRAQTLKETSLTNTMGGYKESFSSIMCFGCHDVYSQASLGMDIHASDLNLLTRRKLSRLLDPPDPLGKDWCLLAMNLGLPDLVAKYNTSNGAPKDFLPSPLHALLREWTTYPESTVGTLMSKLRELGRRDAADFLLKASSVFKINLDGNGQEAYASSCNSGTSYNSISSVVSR
In the case of `NC(=O)Nc1cnc(Nc2ccc(N3CCOCC3)cc2)nc1Oc1ccc(C(F)(F)F)cc1`, the inhibition is 44.9%.
`COc1ccc(Oc2nc(Nc3ccc(N4CCOCC4)cc3)ncc2NC(N)=O)cc1`: the inhibition was 10.8%.
Turning to `COc1ccc(Oc2nc(Nc3ccc(N4CCOCC4)cc3)ncc2NC(=O)c2cc(OC)cc(OC)c2)cc1`, the inhibition is 66%.
Still for that read-out and setting: in the case of `COc1ccc(Oc2nc(Nc3ccc(N4CCOCC4)cc3)ncc2NC(=O)c2cccc(C(F)(F)F)c2)cc1` it was 69.7%.

A further data set has as its target T1, Death-associated protein kinase 1. The data set is described as follows: Inhibition of DAPK1 in HEK293 tau-BiFC cells assessed as reduction in forskolin-induced tau aggregation at 50 uM after 48 hrs by Hoechst staining based HCS analysis. Type of data set: cell-based.
Details: not given
The method, boiled down: (§1)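 HEK293 cells expressing tau-BiFC were exposed to compounds at 50, 10 and 1 μM with forskolin (30 μM) as the tau aggregation activator for 48 h. BiFC fluorescence intensity was quantified as the read-out. Data are mean ± SD.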
Target sequence in this assay (P53355 whole entry, looked up, the tested form may be a part): as above
`COc1ccc(Oc2nc(Nc3ccc(N4CCOCC4)cc3)ncc2NC(=O)c2cccc(OC)c2)cc1`: the inhibition result is “Active”.
With `COc1ccc(Oc2nc(Nc3ccc(N4CCOCC4)cc3)ncc2NC(=O)c2cc(OC)cc(OC)c2)cc1`, the inhibition entry is “Active”.
Take `COc1ccc(Oc2nc(Nc3ccc(F)cc3)ncc2NC(=O)c2cc(OC)cc(OC)c2)cc1`: the inhibition result is “Active”.
The same measure, in the same setting: with `COc1ccc(Oc2nc(Nc3ccc(N4CCCCC4)nc3)ncc2NC(=O)c2cc(OC)cc(OC)c2)cc1` the entry was “Active”.

For the next data set the target is unchanged. The data set is described as follows: Inhibition of DAPK1 in HEK293 tau-BiFC cells assessed as reduction in forskolin-induced tau aggregation at 10 uM after 48 hrs by Hoechst staining based HCS analysis. Type of data set: cell-based.
Details: not given
The method, boiled down: as §1
Target sequence in this assay (P53355 whole entry, looked up, the tested form may be a part): as above
On to `COc1ccc(Oc2nc(Nc3ccc(N4CCOCC4)cc3)ncc2NC(=O)c2cc(OC)cc(OC)c2)cc1`, for which the inhibition result was “inactive”.
Same read-out and setting: in the case of `COc1ccc(Oc2nc(Nc3ccc(F)cc3)ncc2NC(=O)c2cc(OC)cc(OC)c2)cc1` it was “inactive”.

The target is the same in the next data set. The data set is described as follows: Inhibition of human DAPK1 (1 to 363 residues) using KKLNRTLSFAEPG as substrate after 120 mins in presence of 10 uM [gamma-33P]-ATP by filtration method.
Details: not given
Summed up: (§2)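 Radiometric HotSpot assay with direct measurement of phosphorylated substrate at 10 μM ATP. IC50 was taken from a duplicate 10-dose series, 3-fold dilutions starting at 20 μM, reported as mean.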
Target sequence in this assay (P53355 whole entry, the tested form may be a part): as the sequence (P53355 whole entry, looked up, the tested form may be a part) above
Broadly, the IC50 is the point on the concentration scale where inhibition reaches its midpoint. For the molecule `COc1ccc(Oc2nc(Nc3ccc(N4CCOCC4)cc3)ncc2NC(=O)c2cccc(OC)c2)cc1`, the IC50 was found to be 7440 nM.
The same measure, in the same setting: in the case of `NC(=O)Nc1cnc(Nc2ccc(N3CCOCC3)cc2)nc1Oc1ccc(C(F)(F)F)cc1` it was 14300 nM; in that of `COc1ccc(Oc2nc(Nc3ccc(N4CCOCC4)cc3)ncc2NC(=O)c2cc(OC)cc(OC)c2)cc1`, 2770 nM.
The same measure, in the same setting: in the case of `COc1ccc(Oc2nc(Nc3ccc(F)cc3)ncc2NC(=O)c2cc(OC)cc(OC)c2)cc1` it was 4290 nM.
Consider `COc1ccc(Oc2nc(Nc3ccc(N4CCOCC4)cc3)ncc2NC(=O)c2cccc(C(F)(F)F)c2)cc1`, for which the IC50 turned out to be 2610 nM.
In the case of `COc1ccc(Oc2nc(Nc3ccc(N4CCCCC4)nc3)ncc2NC(=O)c2cc(OC)cc(OC)c2)cc1`, the IC50 was 2690 nM.

The next data set deals with T2, Macrophage colony-stimulating factor 1 receptor (Homo sapiens, UniProt P07333). The data set is described as follows: Inhibition of human CSF1R at 10 uM using poly[Glu:Tyr] (4:1) as substrate after 120 mins in presence of 10 uM [gamma-33P]-ATP by filtration method relative to control.
T2 sequence (P07333 whole entry): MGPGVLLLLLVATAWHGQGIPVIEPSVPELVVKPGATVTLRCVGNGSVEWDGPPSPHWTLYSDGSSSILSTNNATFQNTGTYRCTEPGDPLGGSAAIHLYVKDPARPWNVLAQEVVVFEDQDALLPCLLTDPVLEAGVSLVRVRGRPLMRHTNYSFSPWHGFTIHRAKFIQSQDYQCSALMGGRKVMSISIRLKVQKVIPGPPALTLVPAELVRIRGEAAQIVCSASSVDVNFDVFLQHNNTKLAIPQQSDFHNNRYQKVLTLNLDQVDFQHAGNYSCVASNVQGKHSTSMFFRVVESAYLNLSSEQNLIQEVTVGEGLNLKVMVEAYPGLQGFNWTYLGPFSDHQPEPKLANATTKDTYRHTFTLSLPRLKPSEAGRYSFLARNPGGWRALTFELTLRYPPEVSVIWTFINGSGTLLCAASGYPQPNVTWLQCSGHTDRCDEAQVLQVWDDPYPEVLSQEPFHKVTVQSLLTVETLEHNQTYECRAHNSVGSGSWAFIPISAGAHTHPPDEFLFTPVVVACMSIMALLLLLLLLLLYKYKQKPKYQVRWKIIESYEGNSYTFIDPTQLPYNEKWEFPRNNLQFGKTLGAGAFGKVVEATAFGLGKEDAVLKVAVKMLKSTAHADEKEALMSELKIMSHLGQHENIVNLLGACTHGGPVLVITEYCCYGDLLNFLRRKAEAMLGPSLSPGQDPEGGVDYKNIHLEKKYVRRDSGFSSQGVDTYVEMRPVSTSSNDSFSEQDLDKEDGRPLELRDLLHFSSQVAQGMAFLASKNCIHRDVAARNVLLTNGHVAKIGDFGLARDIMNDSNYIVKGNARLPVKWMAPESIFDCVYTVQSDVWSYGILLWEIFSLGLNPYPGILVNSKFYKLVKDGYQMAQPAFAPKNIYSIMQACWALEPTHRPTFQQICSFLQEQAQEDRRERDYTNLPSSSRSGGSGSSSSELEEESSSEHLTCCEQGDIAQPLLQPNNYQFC
Details: not given
Summed up:
(§3)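 Radiometric HotSpot assay measuring substrate phosphorylation directly, with 10 μM ATP. Single-dose screen at 10 μM in duplicate, reported as mean % inhibition from two independent experiments.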
As for `COc1ccc(Oc2nc(Nc3ccc(N4CCOCC4)cc3)ncc2NC(=O)c2cccc(OC)c2)cc1`, the inhibition was found to be 91.8%.
Take `COc1ccc(Oc2nc(Nc3ccc(F)cc3)ncc2NC(N)=O)cc1`: the inhibition turned out to be 21%.
Still for that read-out and setting: in the case of `NC(=O)Nc1cnc(Nc2ccc(N3CCOCC3)cc2)nc1Oc1ccc(C(F)(F)F)cc1` it was 59.6%.
Consider `COc1cccc(Oc2nc(Nc3ccc(N4CCOCC4)cc3)ncc2NC(N)=O)c1`, for which the inhibition was found to be 77.6%.
Same read-out and setting: in the case of `COc1ccc(Oc2nc(Nc3ccc(N4CCOCC4)cc3)ncc2NC(N)=O)cc1` it was 65%.
`COc1ccc(Oc2nc(Nc3ccc(N4CCCCC4)nc3)ncc2NC(N)=O)cc1`: the inhibition turned out to be 28.4%.
As for `COc1ccc(Oc2nc(Nc3ccc(N4CCOCC4)nc3)ncc2NC(N)=O)cc1`, the inhibition came to 35.4%.
Take `COc1ccc(Oc2nc(Nc3ccc(N4CCOCC4)cc3)ncc2NC(=O)c2cc(OC)cc(OC)c2)cc1`: the inhibition turned out to be 95.3%.
For the molecule `COc1ccc(Oc2nc(Nc3ccc(F)cc3)ncc2NC(=O)c2cc(OC)cc(OC)c2)cc1`, the inhibition came out at 35.2%.
As for `COc1ccc(Oc2nc(Nc3ccc(N4CCOCC4)cc3)ncc2NC(=O)c2cccc(C(F)(F)F)c2)cc1`, the inhibition stood at 74.7%.
For `COc1ccc(Oc2nc(Nc3ccc(N4CCCCC4)nc3)ncc2NC(=O)c2cc(OC)cc(OC)c2)cc1`, the inhibition came out at 76%.

Test system in the next data set: not listed separately
The data set is described as follows: Effective permeability of the compound at 50 uM after 4 hrs by PAMPA. The format is ADME. The note with it: read-out: Peff. The method, boiled down: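 Parallel artificial membrane permeability assay across a BBB-PAMPA lipid membrane, reporting effective permeability (Pe) in 10^-6 cm/sec. […] Pe above 0.4 was taken as highly permeable, and above 10 as highly CNS bioavailable.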
Background: In PAMPA a lipid-coated filter parts donor from acceptor wells.
In the case of `CC(=O)[C@H]1CC[C@H]2[C@@H]3CCC4=CC(=O)CC[C@]4(C)[C@H]3CC[C@]12C` [PROGESTERONE], the Papp at 4 h, 50 µM stood at 33.3 ×10⁻⁶ cm/s.

The target in a further data set is T2, Macrophage colony-stimulating factor 1 receptor. The data set is described as follows: Inhibition of human CSF1R using poly[Glu:Tyr] (4:1) as substrate after 120 mins in presence of 10 uM [gamma-33P]-ATP by filtration method.
Details: not given
Summed up:
as §2
With `COc1ccc(Oc2nc(Nc3ccc(N4CCOCC4)cc3)ncc2NC(=O)c2cccc(OC)c2)cc1`, the IC50 is 780 nM.
Turning to `COc1cccc(Oc2nc(Nc3ccc(N4CCOCC4)cc3)ncc2NC(N)=O)c1`, the IC50 was found to be 1290 nM.
`COc1ccc(Oc2nc(Nc3ccc(N4CCOCC4)cc3)ncc2NC(N)=O)cc1`: the IC50 was determined as 4420 nM.
On the same count and under the same terms, in the case of `COc1ccc(Oc2nc(Nc3ccc(N4CCOCC4)cc3)ncc2NC(=O)c2cc(OC)cc(OC)c2)cc1` it was 120 nM; in that of `COc1ccc(Oc2nc(Nc3ccc(N4CCOCC4)cc3)ncc2NC(=O)c2cccc(C(F)(F)F)c2)cc1`, 4890 nM.
In the case of `COc1ccc(Oc2nc(Nc3ccc(N4CCCCC4)nc3)ncc2NC(=O)c2cc(OC)cc(OC)c2)cc1`, the IC50 is 1720 nM.

A further data set addresses T1, Death-associated protein kinase 1. The data set is described as follows: Inhibition of human DAPK1 (1 to 363 residues) at 10 uM using KKLNRTLSFAEPG as substrate after 120 mins in presence of 10 uM [gamma-33P]-ATP by filtration method relative to control.
Details: not given
Summed up: as §3
Target sequence in this assay (P53355 whole entry, looked up, the tested form may be a part): as the sequence (P53355 whole entry, looked up, the tested form may be a part) above
For the molecule `COc1ccc(Oc2nc(Nc3ccc(N4CCOCC4)cc3)ncc2NC(=O)c2cccc(OC)c2)cc1`, the inhibition was found to be 75.1%.
On to `COc1ccc(Oc2nc(Nc3ccc(F)cc3)ncc2NC(N)=O)cc1`, for which the inhibition amounted to 17.1%.
For `COc1cccc(Oc2nc(Nc3ccc(N4CCOCC4)cc3)ncc2NC(N)=O)c1`, the inhibition turned out to be 15.8%.
Same read-out and setting: with `COc1ccc(Oc2nc(Nc3ccc(N4CCCCC4)nc3)ncc2NC(N)=O)cc1` the figure was 31.7%; with `COc1ccc(Oc2nc(Nc3ccc(N4CCOCC4)nc3)ncc2NC(N)=O)cc1`, 19.7%; with `COc1ccc(Oc2nc(Nc3ccc(F)cc3)ncc2NC(=O)c2cc(OC)cc(OC)c2)cc1`, 65%.
For the molecule `COc1ccc(Oc2nc(Nc3ccc(N4CCCCC4)nc3)ncc2NC(=O)c2cc(OC)cc(OC)c2)cc1`, the inhibition was 67.3%.

The next data set shares this target. The data set is described as follows: Inhibition of DAPK1 in HEK293 tau-BiFC cells assessed as reduction in forskolin-induced tau aggregation at 1 to 50 uM after 48 hrs by Hoechst staining based HCS analysis. Type of data set: cell-based.
Details: not given
Summed up: as §1
Target sequence in this assay (P53355 whole entry, looked up, the tested form may be a part): as above
Consider `NC(=O)Nc1cnc(Nc2ccc(N3CCOCC3)cc2)nc1Oc1ccc(C(F)(F)F)cc1`, for which the inhibition result is “inactive”.
Regarding `COc1ccc(Oc2nc(Nc3ccc(N4CCOCC4)cc3)ncc2NC(=O)c2cccc(C(F)(F)F)c2)cc1`, the inhibition entry was “inactive”.
